Results taken from ChEMBL document CHEMBL1121393, “Synthesis and biological activity of flavipucine analogues” (1980).
Converted amounts (≈) assume the structure as drawn.

Key:
Type in all cases: functional
Klebsiella aerogenes = assay: Tested in vitro for antibacterial activity against Aerobacter aerogenes
In short: (§1)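 MICs determined by twofold agar dilution in nutrient agar with 0.2% yeast extract. Organisms were inoculated onto the plates with a Steers multiple inoculator.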

Aspergillus niger = assay: Tested for antifungal activity against Aspergillus niger
[1] = system: Bordetella bronchiseptica; assay: Tested in vitro for antibacterial activity against Bordetella bronchiseptica; in short: as §1
Escherichia coli = assay: Tested in vitro for antibacterial activity against Escherichia coli; in short: as §1
Klebsiella pneumoniae = assay: Tested in vitro for antibacterial activity against Klebsiella pneumoniae; in short: as §1
Proteus vulgaris = assay: Tested in vitro for antibacterial activity against Proteus volgaris; in short: as §1
Pseudomonas aeruginosa = assay: Tested in vitro for antibacterial activity against Pseudomonas aeruginosa; in short: as §1
Staphylococcus aureus = assay: Tested in vitro for antibacterial activity against Staphylococcus aureus; in short: as §1
Alternaria solani = assay: Tested for antifungal activity against Alternaria solani
Aureobasidium pullulans = assay: Tested for antifungal activity against Pullaria pullulans

For `CC(=O)[C@@H]1O[C@@]12C(=O)C=C(C)NC2=O`, which MIC (Klebsiella aerogenes) is on record?
The MIC was > 100 µg/mL.

And the MIC (Aspergillus niger)?
Its MIC is > 100 µg/mL.

And the MIC [1]?
Its MIC is > 100 µg/mL.

What about the MIC (Escherichia coli) of the same molecule?
Its MIC is > 100 µg/mL.

What about the MIC (Klebsiella pneumoniae) of the same molecule?
The MIC was > 100 µg/mL.

And the MIC (Proteus vulgaris)?
The MIC was > 100 µg/mL.

And the MIC (Pseudomonas aeruginosa)?
Its MIC is > 100 µg/mL.

And the MIC (Staphylococcus aureus)?
The MIC was > 100 µg/mL.

What about the MIC (Alternaria solani) of the same molecule?
The MIC was > 100 µg/mL.

And the MIC (Aureobasidium pullulans)?
The MIC was > 100 µg/mL.

How did the MIC (Klebsiella aerogenes) turn out when `CC1=CC(=O)[C@@]2(O[C@H]2C(=O)CC(C)C)C(=O)N1C` was run?
Its MIC is > 100 µg/mL.

What about the MIC (Aspergillus niger) of the same molecule?
The MIC was > 100 µg/mL.

And the MIC [1]?
The MIC was 100 µg/mL (≈ 398 µM).

What about the MIC (Escherichia coli) of the same molecule?
The MIC was > 100 µg/mL.

What about the MIC (Klebsiella pneumoniae) of the same molecule?
The MIC was 100 µg/mL (≈ 398 µM).

What about the MIC (Proteus vulgaris) of the same molecule?
Its MIC is 12.5 µg/mL (≈ 49.7 µM).

What about the MIC (Pseudomonas aeruginosa) of the same molecule?
Its MIC is > 100 µg/mL.

And the MIC (Staphylococcus aureus)?
The MIC was 25 µg/mL (≈ 99.5 µM).

What about the MIC (Alternaria solani) of the same molecule?
Its MIC is 12.5 µg/mL (≈ 49.7 µM).

`CC1=CC(=O)C2(OC2C(=O)CC(C)C)C(=O)N1` (stereo unspecified) was tested. Which MIC (Klebsiella aerogenes) did it give?
The MIC was 100 µg/mL (≈ 421 µM).

And the MIC (Aspergillus niger)?
The MIC was > 100 µg/mL.

And the MIC [1]?
Its MIC is 33.9 µg/mL (≈ 143 µM).

What about the MIC (Escherichia coli) of the same molecule?
Its MIC is 50 µg/mL (≈ 211 µM).

What about the MIC (Klebsiella pneumoniae) of the same molecule?
Its MIC is 4.7 µg/mL (≈ 19.8 µM).

And the MIC (Proteus vulgaris)?
The MIC was 4.7 µg/mL (≈ 19.8 µM).

And the MIC (Pseudomonas aeruginosa)?
Its MIC is > 100 µg/mL.

What about the MIC (Staphylococcus aureus) of the same molecule?
Its MIC is 4.7 µg/mL (≈ 19.8 µM).

What about the MIC (Alternaria solani) of the same molecule?
Its MIC is 100 µg/mL (≈ 421 µM).

And the MIC (Aureobasidium pullulans)?
The MIC was > 100 µg/mL.

How did the MIC (Klebsiella aerogenes) turn out when `CC(C)CC(=O)C1OC12C(=O)CC(C)(C)CC2=O` (stereo unspecified) was run?
The MIC was 25 µg/mL (≈ 99.1 µM).

And the MIC (Aspergillus niger)?
The MIC was 25 µg/mL (≈ 99.1 µM).

And the MIC [1]?
Its MIC is 50 µg/mL (≈ 198 µM).

What about the MIC (Escherichia coli) of the same molecule?
Its MIC is > 100 µg/mL.

What about the MIC (Klebsiella pneumoniae) of the same molecule?
Its MIC is 50 µg/mL (≈ 198 µM).

What about the MIC (Proteus vulgaris) of the same molecule?
The MIC was 50 µg/mL (≈ 198 µM).

And the MIC (Pseudomonas aeruginosa)?
Its MIC is 50 µg/mL (≈ 198 µM).

What about the MIC (Staphylococcus aureus) of the same molecule?
Its MIC is 25 µg/mL (≈ 99.1 µM).

What about the MIC (Alternaria solani) of the same molecule?
The MIC was 3.1 µg/mL (≈ 12.3 µM).

What about the MIC (Aureobasidium pullulans) of the same molecule?
Its MIC is 6.3 µg/mL (≈ 25 µM).

How did the MIC (Klebsiella aerogenes) turn out when `CC1=CC(=O)[C@@]2(O[C@H]2C(=O)CC(C)C)C(=O)N1` was run?
Its MIC is 100 µg/mL (≈ 421 µM).

What about the MIC (Aspergillus niger) of the same molecule?
Its MIC is > 100 µg/mL.

What about the MIC [1] of the same molecule?
Its MIC is 50 µg/mL (≈ 211 µM).

And the MIC (Escherichia coli)?
The MIC was 50 µg/mL (≈ 211 µM).

And the MIC (Klebsiella pneumoniae)?
Its MIC is 6.3 µg/mL (≈ 26.6 µM).

What about the MIC (Proteus vulgaris) of the same molecule?
The MIC was 6.3 µg/mL (≈ 26.6 µM).

What about the MIC (Pseudomonas aeruginosa) of the same molecule?
The MIC was > 100 µg/mL.

What about the MIC (Staphylococcus aureus) of the same molecule?
Its MIC is 6.3 µg/mL (≈ 26.6 µM).

And the MIC (Alternaria solani)?
The MIC was 50 µg/mL (≈ 211 µM).

How did the MIC (Klebsiella aerogenes) turn out when `CC1=CC(=O)[C@@]2(O[C@@H]2C(=O)CC(C)C)C(=O)N1C` was run?
The MIC was > 100 µg/mL.

What about the MIC (Aspergillus niger) of the same molecule?
Its MIC is 50 µg/mL (≈ 199 µM).

And the MIC [1]?
Its MIC is 100 µg/mL (≈ 398 µM).

And the MIC (Escherichia coli)?
Its MIC is 100 µg/mL (≈ 398 µM).

What about the MIC (Klebsiella pneumoniae) of the same molecule?
The MIC was 50 µg/mL (≈ 199 µM).

And the MIC (Proteus vulgaris)?
The MIC was 6.3 µg/mL (≈ 25.1 µM).

And the MIC (Pseudomonas aeruginosa)?
The MIC was > 100 µg/mL.

What about the MIC (Staphylococcus aureus) of the same molecule?
Its MIC is 12.5 µg/mL (≈ 49.7 µM).

What about the MIC (Alternaria solani) of the same molecule?
The MIC was 6.3 µg/mL (≈ 25.1 µM).

What does the source list for `CC1=CC(=O)[C@@]2(O[C@@H]2C(=O)CC(C)C)C(=O)N1`?
MIC (Klebsiella aerogenes): > 100 µg/mL; MIC (Aspergillus niger): > 100 µg/mL; MIC [1]: 50 µg/mL (≈ 211 µM); MIC (Escherichia coli): 50 µg/mL (≈ 211 µM); MIC (Klebsiella pneumoniae): 6.3 µg/mL (≈ 26.6 µM); MIC (Proteus vulgaris): 3.1 µg/mL (≈ 13.1 µM); MIC (Pseudomonas aeruginosa): > 100 µg/mL; MIC (Staphylococcus aureus): 6.3 µg/mL (≈ 26.6 µM); MIC (Alternaria solani): 25 µg/mL (≈ 105 µM)

With `CCCCCCCCCC(=O)[C@H]1O[C@@]12C(=O)C=C(C)NC2=O` as the molecule, how does the MIC (Aspergillus niger) read?
Its MIC is 0.2 µg/mL (≈ 0.651 µM).

What about the MIC [1] of the same molecule?
Its MIC is 3.1 µg/mL (≈ 10.1 µM).

What about the MIC (Escherichia coli) of the same molecule?
Its MIC is > 100 µg/mL.

And the MIC (Klebsiella pneumoniae)?
Its MIC is > 100 µg/mL.

And the MIC (Proteus vulgaris)?
The MIC was 12.5 µg/mL (≈ 40.7 µM).

And the MIC (Staphylococcus aureus)?
Its MIC is 0.4 µg/mL (≈ 1.3 µM).

What about the MIC (Alternaria solani) of the same molecule?
The MIC was 0.2 µg/mL (≈ 0.651 µM).

And the MIC (Aureobasidium pullulans)?
The MIC was 0.2 µg/mL (≈ 0.651 µM).

How did the MIC (Aspergillus niger) turn out when `CCCCCCCCCC(=O)[C@@H]1O[C@@]12C(=O)C=C(C)NC2=O` was run?
The MIC was 1.6 µg/mL (≈ 5.21 µM).

What about the MIC [1] of the same molecule?
The MIC was 0.8 µg/mL (≈ 2.6 µM).

And the MIC (Escherichia coli)?
Its MIC is > 100 µg/mL.

What about the MIC (Klebsiella pneumoniae) of the same molecule?
The MIC was > 100 µg/mL.

What about the MIC (Staphylococcus aureus) of the same molecule?
The MIC was 0.8 µg/mL (≈ 2.6 µM).

And the MIC (Alternaria solani)?
The MIC was 0.2 µg/mL (≈ 0.651 µM).

And the MIC (Aureobasidium pullulans)?
Its MIC is 0.2 µg/mL (≈ 0.651 µM).

Which results are given for `CC(=O)[C@H]1O[C@@]12C(=O)C=C(C)NC2=O`?
MIC (Klebsiella aerogenes): > 100 µg/mL; MIC (Aspergillus niger): > 100 µg/mL; MIC [1]: > 100 µg/mL; MIC (Escherichia coli): 50 µg/mL (≈ 256 µM); MIC (Klebsiella pneumoniae): > 100 µg/mL; MIC (Proteus vulgaris): > 100 µg/mL; MIC (Pseudomonas aeruginosa): 50 µg/mL (≈ 256 µM); MIC (Staphylococcus aureus): 100 µg/mL (≈ 512 µM); MIC (Alternaria solani): > 100 µg/mL; MIC (Aureobasidium pullulans): > 100 µg/mL
